Laboratory results from ChEMBL document CHEMBL3286203, “Reactive oxygen species (ROS) inducible DNA cross-linking agents and their effect on cancer cells and normal lymphocytes” (J Med Chem, 2014).
The source made the active and inactive calls. The rule behind the calls is not given here.

What was measured:
EKVX = experiment: Cytotoxicity against human EKVX cells assessed as growth inhibition at 10 uM after 48 hrs by SRB assay; assay type: functional, cell-based
Procedure, shortened: (§1)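 NCI DTP 60-cell-line screen run at the NCI. Cells were grown in RPMI 1640 with 5% FBS and 2 mM L-glutamine. They were seeded at 5000–40 000 cells/well depending on doubling time and grown in two plates per line. Each was exposed to a single 10 μM dose for 48 h at 37 °C, 5% CO2, 95% air, 100% humidity. Read-out was percent growth.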

SNB-75 = experiment: Cytotoxicity against human SNB75 cells assessed as growth inhibition at 10 uM after 48 hrs by SRB assay; assay type: functional, cell-based
Procedure, shortened: (§2)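 NCI-60 DTP human tumour line screen. Cells grown in RPMI 1640 with 5% fetal bovine serum and 2 mM L-glutamine, plated at 5000–40 000 cells/well according to doubling time. Single dose of 10 μM for 48 h at 37 °C, 5% CO2, 95% air, 100% humidity, two plates per line. Read-out is growth percent.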

OVCAR-8 = experiment: Cytotoxicity against human OVCAR8 cells assessed as growth inhibition at 10 uM after 48 hrs by SRB assay; assay type: functional, cell-based
Procedure, shortened: (§3)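 Single-dose screen run by the NCI Developmental Therapeutics Program (NCI-60). Cells were grown in RPMI 1640 with 5% fetal bovine serum and 2 mM L-glutamine. They were plated at 5000–40 000 cells/well, depending on doubling time. Each line was run in two plates and exposed to 10 μM drug for 48 h at 37 °C, 5% CO2, 100% humidity. Read-out was growth percent.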

BT-549 [1] = experiment: Cytotoxicity against human BT549 cells assessed as growth inhibition at 10 uM after 48 hrs by SRB assay; assay type: functional, cell-based; procedure, shortened: as §1
OVCAR-3 = experiment: Cytotoxicity against human OVCAR3 cells assessed as growth inhibition at 10 uM after 48 hrs by SRB assay; assay type: functional, cell-based; procedure, shortened: as §3
NCI/ADR-RES = experiment: Cytotoxicity against human NCI-ADR-RES cells assessed as growth inhibition at 10 uM after 48 hrs by SRB assay; assay type: functional, cell-based; procedure, shortened: as §3
SF-295 [2] = experiment: Cytotoxicity against human SF295 cells after 48 hrs by SRB assay; assay type: functional; conditions: SF-295, 48 h
Procedure, shortened: (§4)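 GI50 from the NCI Developmental Therapeutics Program in vitro human tumor cell screen. Cell lines were maintained in RPMI 1640 with 5% fetal bovine serum and 2 mM L-glutamine. They were seeded at 5000–40 000 cells/well, depending on each line's doubling time, then exposed to drug for 48 h at 37 °C, 5% CO2.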

CCRF-CEM [3] = experiment: Cytotoxicity against human CCRF-CEM cells assessed as growth inhibition at 10 uM after 48 hrs by SRB assay; assay type: functional, cell-based; procedure, shortened: as §1
UACC-257 = experiment: Cytotoxicity against human UACC257 cells assessed as growth inhibition at 10 uM after 48 hrs by SRB assay; assay type: functional, cell-based; procedure, shortened: as §2
SK-MEL-2 = experiment: Cytotoxicity against human SK-MEL-2 cells after 48 hrs by SRB assay; assay type: functional; conditions: SK-MEL-2, 48 h; procedure, shortened: as §4
U-251 = experiment: Cytotoxicity against human U251 cells assessed as growth inhibition at 10 uM after 48 hrs by SRB assay; assay type: functional, cell-based; procedure, shortened: as §2
A549 = experiment: Cytotoxicity against human A549 cells after 48 hrs by SRB assay; assay type: functional; conditions: A549, 48 h
Procedure, shortened: (§5)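 GI50 was determined in the NCI Developmental Therapeutics Program in vitro 60-line cancer screen. Tumour lines were maintained in RPMI 1640 containing 5% FBS and 2 mM L-glutamine. Cells were inoculated at 5000–40 000 cells/well according to each line's doubling time before drug exposure.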

CAKI-1 = experiment: Cytotoxicity against human Caki1 cells assessed as growth inhibition at 10 uM after 48 hrs by SRB assay; assay type: functional, cell-based; procedure, shortened: as §1
CCRF-CEM [4] = experiment: Cytotoxicity against human CCRF-CEM cells after 48 hrs by SRB assay; assay type: functional; procedure, shortened: as §5
SK-MEL-28 = experiment: Cytotoxicity against human SK-MEL-28 cells after 48 hrs by SRB assay; assay type: functional; conditions: SK-MEL-28, 48 h; procedure, shortened: as §4
LOX IMVI = experiment: Cytotoxicity against human LOXIMVI cells assessed as growth inhibition at 10 uM after 48 hrs by SRB assay; assay type: functional, cell-based; procedure, shortened: as §1
[5] = Cytotoxicity against human EKVX cells after 48 hrs by SRB assay; assay type: functional; procedure, shortened: as §5
SW-620 = experiment: Cytotoxicity against human SW620 cells assessed as growth inhibition at 10 uM after 48 hrs by SRB assay; assay type: functional, cell-based; procedure, shortened: as §2
ACHN = experiment: Cytotoxicity against human ACHN cells assessed as growth inhibition at 10 uM after 48 hrs by SRB assay; assay type: functional, cell-based; procedure, shortened: as §1
SK-OV-3 = experiment: Cytotoxicity against human SKOV3 cells assessed as growth inhibition at 10 uM after 48 hrs by SRB assay; assay type: functional, cell-based; procedure, shortened: as §3
T47D = experiment: Cytotoxicity against human T47D cells after 48 hrs by SRB assay; assay type: functional
Procedure, shortened: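 GI50 from the NCI-60 DTP human tumour line screen. Lines grown in RPMI 1640 with 5% fetal bovine serum and 2 mM L-glutamine, plated at 5000–40 000 cells/well according to doubling time. Incubated 48 h at 37 °C, 5% CO2.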

UO-31 = experiment: Cytotoxicity against human UO31 cells assessed as growth inhibition at 10 uM after 48 hrs by SRB assay; assay type: functional, cell-based; procedure, shortened: as §2
HL-60(TB) = experiment: Cytotoxicity against human HL-60(TB) cells assessed as growth inhibition at 10 uM after 48 hrs by SRB assay; assay type: functional, cell-based; procedure, shortened: as §1
MOLT-4 = experiment: Cytotoxicity against human MOLT4 cells assessed as growth inhibition at 10 uM after 48 hrs by SRB assay; assay type: functional, cell-based; procedure, shortened: as §3
HOP-92 = experiment: Cytotoxicity against human HOP92 cells assessed as growth inhibition at 10 uM after 48 hrs by SRB assay; assay type: functional, cell-based; procedure, shortened: as §1
SNB-19 = experiment: Cytotoxicity against human SNB19 cells assessed as growth inhibition at 10 uM after 48 hrs by SRB assay; assay type: functional, cell-based; procedure, shortened: as §2
SR = experiment: Cytotoxicity against human SR cells assessed as growth inhibition at 10 uM after 48 hrs by SRB assay; assay type: functional, cell-based; procedure, shortened: as §2
SF-295 [6] = experiment: Cytotoxicity against human SF295 cells assessed as growth inhibition at 10 uM after 48 hrs by SRB assay; assay type: functional, cell-based; procedure, shortened: as §3
COLO 205 = experiment: Cytotoxicity against human COLO205 cells assessed as growth inhibition at 10 uM after 48 hrs by SRB assay; assay type: functional, cell-based; procedure, shortened: as §1
BT-549 [7] = experiment: Cytotoxicity against human BT549 cells after 48 hrs by SRB assay; assay type: functional; conditions: BT-549, 48 h; procedure, shortened: as §5
[8] = Induction of [32P]-labeled 49-mer oligonucleotide duplex DNA 12 with GNC sequence at terminus (unknown origin) interstrand cross-linking at 1 mM after 16 hrs by PAGE
Procedure, shortened: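 32P-labelled 12a (1.0 μM) annealed with 1.5 equiv of 12b in 10 mM potassium phosphate pH 7 / 100 mM NaCl (65 °C for 3 min, then slow cooling). Duplex incubated with compound (final 1 μM–5 mM), with or without H2O2, in NaCl and potassium phosphate pH 8 at room temperature for 16 h. Quenched in formamide; 20% denaturing PAGE.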

HOP-62 = experiment: Cytotoxicity against human HOP62 cells assessed as growth inhibition at 10 uM after 48 hrs by SRB assay; assay type: functional, cell-based; procedure, shortened: as §1
OVCAR-4 = experiment: Cytotoxicity against human OVCAR4 cells assessed as growth inhibition at 10 uM after 48 hrs by SRB assay; assay type: functional, cell-based; procedure, shortened: as §3

CC1(C)OB(c2ccc(N(CCCl)CCCl)cc2)OC1(C)C
growth inhibition (GI) (EKVX): Active
growth inhibition (GI) (SNB-75): Active
growth inhibition (GI) (OVCAR-8): Active
growth inhibition (GI) (BT-549 [1]): Active
growth inhibition (GI) (OVCAR-3): Active
growth inhibition (GI) (NCI/ADR-RES): Active
GI50 (SF-295 [2]): 2.11 µM
growth inhibition (GI) (CCRF-CEM [3]): Active
growth inhibition (GI) (UACC-257): Active
GI50 (SK-MEL-2): 22.1 µM
growth inhibition (GI) (U-251): Active
GI50 (A549): 2.69 µM
growth inhibition (GI) (CAKI-1): Active
GI50 (CCRF-CEM [4]): 3.34 µM
GI50 (SK-MEL-28): 21 µM
growth inhibition (GI) (LOX IMVI): Active
GI50 [5]: 18.6 µM
growth inhibition (GI) (SW-620): Active
growth inhibition (GI) (ACHN): Active
growth inhibition (GI) (SK-OV-3): Active
GI50 (T47D): 10.7 µM
growth inhibition (GI) (UO-31): Active
growth inhibition (GI) (HL-60(TB)): Active
growth inhibition (GI) (MOLT-4): Active
growth inhibition (GI) (HOP-92): Active
growth inhibition (GI) (SNB-19): Active
growth inhibition (GI) (SR): Active
growth inhibition (GI) (SF-295 [6]): Active
growth inhibition (GI) (COLO 205): Active
GI50 (BT-549 [7]): 10.5 µM
Activity [8]: inactive
growth inhibition (GI) (HOP-62): Active
growth inhibition (GI) (OVCAR-4): Active
